Laboratory results from ChEMBL document CHEMBL1781935, “Amberlite-IRA-402 (OH) ion exchange resin mediated synthesis of indolizines, pyrrolo [1,2-a] quinolines and isoquinolines: antibacterial and antifungal evaluation of the products” (2011).
≈ marks a conversion by molar mass, not a printed value. Calls of active or inactive are those of the source. The calls are words filed in the database; no cut-off is given here.

Tests used:
Salmonella typhimurium [1] = assay: Antibacterial activity against Salmonella Typhimurium isolate 11; assay type: functional
How it was run: (§1)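 MIC by broth and agar dilution. Broth: 0.1 ml suspension (2 × 10^6 cfu/ml) in Mueller-Hinton broth with test drug at 1–1000 µg/ml, 37 °C overnight. Agar: serial drug dilutions in Mueller-Hinton agar, spot-inoculated with 2 × 10^6 cfu/spot, 37 °C for 24 h. MIC was the lowest concentration with no visible growth. Antibiotic controls were included.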

Bacillus subtilis [2] = assay: Antibacterial activity against Bacillus subtilis UC564; assay type: functional; how it was run: as §1
Salmonella typhi [3] = assay: Antibacterial activity against Salmonella typhi DIRW; assay type: functional
Enterococcus faecalis [4] = assay: Antibacterial activity against Streptococcus faecalis isolate 29212; assay type: functional; how it was run: as §1
Pseudomonas aeruginosa [5] = assay: Antibacterial activity against Pseudomonas aeruginosa ATCC 27853; assay type: functional; how it was run: as §1
Shigella flexneri [6] = assay: Antibacterial activity against Shigella flexneri DN13; assay type: functional; how it was run: as §1
Staphylococcus aureus [7] = assay: Antibacterial activity against Staphylococcus aureus ATCC 25923; assay type: functional; how it was run: as §1
Klebsiella pneumoniae [8] = assay: Antibacterial activity against Klebsiella pneumoniae isolate J/1/4; assay type: functional; how it was run: as §1
Vibrio parahaemolyticus [9] = assay: Antibacterial activity against Vibrio parahaemolyticus isolate 72016; assay type: functional; how it was run: as §1
Shigella dysenteriae [10] = assay: Antibacterial activity against Shigella dysenteriae isolate 3; assay type: functional
Escherichia coli [11] = assay: Antibacterial activity against Escherichia coli ATCC 25938; assay type: functional; how it was run: as §1
Micrococcus luteus [12] = assay: Antibacterial activity against Micrococcus luteus AGD1; assay type: functional; how it was run: as §1
Vibrio cholerae [13] = assay: Antibacterial activity against Vibrio cholerae isolate 7201; assay type: functional
Escherichia coli [14] = assay: Antibacterial activity against Escherichia coli ATCC 25938 at 1 to 1000 ug/ml after overnight incubation by disc diffusion method; assay type: functional
How it was run: (§2)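 Disc diffusion on Mueller-Hinton agar. Plates seeded with 0.1 ml bacterial suspension (2 × 10^6 cfu/ml). Sterile 6 mm paper discs were impregnated with compound solutions at 1–1000 µg/ml and incubated at 37 °C overnight. Read-out was the diameter of the clear inhibition zone. Stocks were 1 mg/ml in 4% Tween 80 or 4% propylene glycol.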

Klebsiella pneumoniae [15] = assay: Antibacterial activity against Klebsiella pneumoniae isolate J/1/4 at 1 to 1000 ug/ml after overnight incubation by disc diffusion method; assay type: functional; how it was run: as §2
Vibrio parahaemolyticus [16] = assay: Antibacterial activity against Vibrio parahaemolyticus isolate 72016 at 1 to 1000 ug/ml after overnight incubation by disc diffusion method; assay type: functional; how it was run: as §2
Pseudomonas aeruginosa [17] = assay: Antibacterial activity against Pseudomonas aeruginosa ATCC 27853 at 1 to 1000 ug/ml after overnight incubation by disc diffusion method; assay type: functional; how it was run: as §2
Shigella dysenteriae [18] = assay: Antibacterial activity against Shigella dysenteriae isolate 3 at 1 to 1000 ug/ml after overnight incubation by disc diffusion method; assay type: functional
Vibrio cholerae [19] = assay: Antibacterial activity against Vibrio cholerae isolate 7201 at 1 to 1000 ug/ml after overnight incubation by disc diffusion method; assay type: functional
Salmonella typhimurium [20] = assay: Antibacterial activity against Salmonella Typhimurium isolate 11 at 1 to 1000 ug/ml after overnight incubation by disc diffusion method; assay type: functional, organism-based; settings: Salmonella enterica subsp. enterica serovar Typhimurium; how it was run: as §2
Bacillus subtilis [21] = assay: Antibacterial activity against Bacillus subtilis UC564 at 1 to 1000 ug/ml after overnight incubation by disc diffusion method; assay type: functional; how it was run: as §2
Enterococcus faecalis [22] = assay: Antibacterial activity against Enterococcus faecalis isolate 29212 at 1 to 1000 ug/ml after overnight incubation by disc diffusion method; assay type: functional; how it was run: as §2
Micrococcus luteus [23] = assay: Antibacterial activity against Micrococcus luteus AGD1 at 1 to 1000 ug/ml after overnight incubation by disc diffusion method; assay type: functional; how it was run: as §2
Shigella flexneri [24] = assay: Antibacterial activity against Shigella flexneri DN13 at 1 to 1000 ug/ml after overnight incubation by disc diffusion method; assay type: functional; how it was run: as §2
Salmonella typhi [25] = assay: Antibacterial activity against Salmonella typhi DIRW at 1 to 1000 ug/ml after overnight incubation by disc diffusion method; assay type: functional; settings: Salmonella enterica subsp. enterica serovar Typhi
Vibrio cholerae [26] = assay: Antibacterial activity against Vibrio cholerae isolate 720 at 1 to 1000 ug/ml after overnight incubation by disc diffusion method; assay type: functional
Staphylococcus aureus [27] = assay: Antibacterial activity against Staphylococcus aureus ATCC 25923 at 1 to 1000 ug/ml after overnight incubation by disc diffusion method; assay type: functional; how it was run: as §2

Row | Compound | MIC (Bacillus subtilis [2]) | MIC (Enterococcus faecalis [4]) | MIC (Pseudomonas aeruginosa [5]) | MIC (Shigella flexneri [6]) | MIC (Staphylococcus aureus [7]) | MIC (Klebsiella pneumoniae [8]) | MIC (Vibrio parahaemolyticus [9]) | MIC (Shigella dysenteriae [10]) | MIC (Escherichia coli [11]) | MIC (Micrococcus luteus [12]) | MIC (Vibrio cholerae [13]) | MIC (Salmonella typhimurium [1]; Salmonella enterica) | MIC (Salmonella typhi [3]; Salmonella enterica) | further results
1 | GENTAMICIN | 4 mg/L | 0.5 mg/L | 2 mg/L | 1 mg/L | 1 mg/L | 2 mg/L | 1 mg/L | 1 mg/L | 0.25 mg/L | 8 mg/L | 0.5 mg/L |  |  | MIC (Salmonella typhimurium [1]; Salmonella enterica subsp. enterica serovar Typhimurium): 1 mg/L; MIC (Salmonella typhi [3]; Salmonella enterica subsp. enterica serovar Typhi): 1 mg/L
2 | CC1(C)S[C@@H]2[C@H](NC(=O)[C@H](N)c3ccc(O)cc3)C(=O)N2[C@H]1C(=O)O [AMOXICILLIN] | 0.5 mg/L (≈ 1.37 µM) | 0.25 mg/L (≈ 0.684 µM) | 256 mg/L (≈ 701 µM) | 128 mg/L (≈ 350 µM) | 0.5 mg/L (≈ 1.37 µM) | 128 mg/L (≈ 350 µM) | 256 mg/L (≈ 701 µM) | 64 mg/L (≈ 175 µM) | 0.5 mg/L (≈ 1.37 µM) | 0.5 mg/L (≈ 1.37 µM) | 256 mg/L (≈ 701 µM) | > 1000 mg/L | 128 mg/L (≈ 350 µM) | 
3 | CCOC(=O)c1cc2ccccn2c1C(=O)c1ccccc1 | > 500 mg/L | > 500 mg/L | > 500 mg/L | > 500 mg/L | > 500 mg/L | > 500 mg/L | > 500 mg/L | > 500 mg/L | > 500 mg/L | > 500 mg/L | > 500 mg/L | > 500 mg/L | > 500 mg/L | 
4 | CCOC(=O)c1c(C(=O)OCC)c2ccccn2c1C(=O)c1ccccc1 | > 500 mg/L | > 500 mg/L | > 500 mg/L | > 500 mg/L | > 500 mg/L | > 500 mg/L | > 500 mg/L | > 500 mg/L | > 500 mg/L | > 500 mg/L | > 500 mg/L | > 500 mg/L | > 500 mg/L | 
5 | N#Cc1cc(C(=O)c2ccccc2)n2ccc3ccccc3c12 | 128 mg/L (≈ 432 µM) | > 500 mg/L | 64 mg/L (≈ 216 µM) | > 500 mg/L | 256 mg/L (≈ 864 µM) | 32 mg/L (≈ 108 µM) | > 500 mg/L | > 500 mg/L | 256 mg/L (≈ 864 µM) | > 500 mg/L | 32 mg/L (≈ 108 µM) | > 500 mg/L | > 500 mg/L | diameter of the inhibition zone (DIZ) (Escherichia coli [14]): 8 mm; diameter of the inhibition zone (DIZ) (Klebsiella pneumoniae [15]): 11 mm; diameter of the inhibition zone (DIZ) (Vibrio parahaemolyticus [16]): inactive; diameter of the inhibition zone (DIZ) (Pseudomonas aeruginosa [17]): 9.5 mm; diameter of the inhibition zone (DIZ) (Shigella dysenteriae [18]): inactive; diameter of the inhibition zone (DIZ) (Vibrio cholerae [19]): 11 mm; diameter of the inhibition zone (DIZ) (Salmonella typhimurium [20]): inactive; diameter of the inhibition zone (DIZ) (Bacillus subtilis [21]): 7.5 mm; diameter of the inhibition zone (DIZ) (Enterococcus faecalis [22]): inactive; diameter of the inhibition zone (DIZ) (Micrococcus luteus [23]): inactive; diameter of the inhibition zone (DIZ) (Shigella flexneri [24]): inactive; diameter of the inhibition zone (DIZ) (Salmonella typhi [25]): inactive; diameter of the inhibition zone (DIZ) (Vibrio cholerae [26]): 11 mm; diameter of the inhibition zone (DIZ) (Staphylococcus aureus [27]): 7.5 mm
6 | CCOC(=O)c1c(C(=O)OCC)c2c3ccccc3ccn2c1C(=O)c1ccccc1 | 256 mg/L (≈ 616 µM) | > 500 mg/L | 500 mg/L (≈ 1200 µM) | 256 mg/L (≈ 616 µM) | 500 mg/L (≈ 1200 µM) | 128 mg/L (≈ 308 µM) | 128 mg/L (≈ 308 µM) | > 500 mg/L | 128 mg/L (≈ 308 µM) | > 500 mg/L | 500 mg/L (≈ 1200 µM) | > 500 mg/L | 128 mg/L (≈ 308 µM) | 
7 | COC(=O)c1cc2ccc3ccccc3n2c1C(=O)c1ccccc1 | > 500 mg/L | > 500 mg/L | > 500 mg/L | > 500 mg/L | > 500 mg/L | > 500 mg/L | > 500 mg/L | > 500 mg/L | > 500 mg/L | > 500 mg/L | > 500 mg/L | > 500 mg/L | > 500 mg/L | 
8 | COC(=O)c1cc2ccccn2c1C(=O)c1ccccc1 | > 500 mg/L | > 500 mg/L | > 500 mg/L | > 500 mg/L | > 500 mg/L | > 500 mg/L | > 500 mg/L | > 500 mg/L | > 500 mg/L | > 500 mg/L | > 500 mg/L | > 500 mg/L | > 500 mg/L | 
9 | CCOC(=O)c1cc2ccc3ccccc3n2c1C(=O)c1ccccc1 | > 500 mg/L | > 500 mg/L | > 500 mg/L | > 500 mg/L | > 500 mg/L | > 500 mg/L | > 500 mg/L | > 500 mg/L | > 500 mg/L | > 500 mg/L | > 500 mg/L | > 500 mg/L | > 500 mg/L | 
10 | COC(=O)c1c(C(=O)OC)c2ccccn2c1C(=O)c1ccccc1 | > 500 mg/L | > 500 mg/L | 500 mg/L (≈ 1480 µM) | > 500 mg/L | > 500 mg/L | > 500 mg/L | > 500 mg/L | > 500 mg/L | > 500 mg/L | > 500 mg/L | > 500 mg/L | > 500 mg/L | > 500 mg/L | 
11 | COC(=O)c1c(C(=O)OC)c2c3ccccc3ccn2c1C(=O)c1ccccc1 | > 500 mg/L | > 500 mg/L | 500 mg/L (≈ 1290 µM) | > 500 mg/L | 256 mg/L (≈ 661 µM) | 500 mg/L (≈ 1290 µM) | 256 mg/L (≈ 661 µM) | > 500 mg/L | 256 mg/L (≈ 661 µM) | > 500 mg/L | 500 mg/L (≈ 1290 µM) | 256 mg/L (≈ 661 µM) | > 500 mg/L | 
12 | COC(=O)c1cc(C(=O)c2ccccc2)n2ccc3ccccc3c12 | 256 mg/L (≈ 777 µM) | 256 mg/L (≈ 777 µM) | 128 mg/L (≈ 389 µM) | 128 mg/L (≈ 389 µM) | 128 mg/L (≈ 389 µM) | 256 mg/L (≈ 777 µM) | 256 mg/L (≈ 777 µM) | 256 mg/L (≈ 777 µM) | 500 mg/L (≈ 1520 µM) | > 500 mg/L | 256 mg/L (≈ 777 µM) | 500 mg/L (≈ 1520 µM) | 256 mg/L (≈ 777 µM) | 
